# Results of several laboratories.
# Target: Rho-associated protein kinase 1 (ROCK1, Homo sapiens, UniProt Q13464)
Compound,test,setting,remaining binding [%]
CC(=O)c1c(NS(C)(=O)=O)c2cc(-c3ccc(Cl)cc3)c(-c3ccc(Cl)cc3Cl)nc2n(C)c1=O,"cell-free assay, competition with immobilised ligand",1 µM,85
CN(c1nccc(-c2cnn3ncccc23)n1)C1CC1,binding,1 µM,100
CS(=O)(=O)N1CCCC(NC(=O)[C@H](CCC2CCCCC2)NC(=O)c2ccc(CNC(=O)c3cnc4ccccn34)cc2)C1 (stereo partly shown),"cell-free assay, competition with immobilised ligand",0.1 µM,100
O=C(c1ccc(Nc2ncc(Cl)c(-c3ccc(Cl)s3)n2)cc1)N1CCC(N2CCCC2)CC1,"binding, competition with immobilised ligand",1 µM,4.9
C[C@H]1CCN(c2nccc(-c3cnn4ncccc34)n2)C1,binding,1 µM,81
O=C(O)c1cc(-c2ccc(C3CCNCC3)cc2)c2ccc(-c3ccc(C(F)(F)F)cc3)cc2c1,"cell-free assay, competition with immobilised ligand",1 µM,100
N[C@H]1CCN(c2nccc(-c3cnn4ncccc34)n2)C1,binding,1 µM,73
FC(F)(F)Oc1cccc(-c2cnc3ccc(-c4ccncc4)nn23)c1,"binding, competition with immobilised ligand",5 µM,42
C=CC(=O)N1CCC(C(=O)NCC(=O)N2CCN(c3nc(-c4cnc(N)nc4C(F)F)nc(N4CCOCC4)n3)CC2)CC1,"binding, competition with immobilised ligand",1 µM,100
O=C(Nc1c[nH]nc1C(=O)NC1CCNCC1)c1cc(F)cc(F)c1,"binding, competition with immobilised ligand",1 µM,98
F[C@@H]1CCN(c2nccc(-c3cnn4ncccc34)n2)C1,binding,1 µM,100
CNC(=O)[C@@H]1CC[C@@H](n2c(-c3ccc4cnccc4c3)nc3ccc(C(=O)NCc4cccc(C(N)=O)c4)cc32)C1,"binding, competition with immobilised ligand",1 µM,100
c1cnn2ncc(-c3ccnc(N4CCC45COC5)n3)c2c1,binding,1 µM,77
O=C(NCCCN1CCOCC1)c1ccc(Nc2nccc(-c3cc4ccccc4s3)n2)cc1,"binding, competition with immobilised ligand",1 µM,54
CN(C)c1ncc(F)c(-c2cnn3ncccc23)n1,binding,1 µM,100
Cc1c(NC(=O)c2cc(C(N)=O)nc3cc(F)ccc23)c(C(F)(F)F)nn1Cc1ccc(C#N)cc1,"cell-free assay, competition with immobilised ligand",1 µM,97
O=C(NCCCN1CCOCC1)c1ccc(Nc2ncc(Cl)c(-c3ccc(Cl)s3)n2)cc1,"binding, competition with immobilised ligand",1 µM,90
COc1cnc(Nc2cccc(S(N)(=O)=O)c2)nc1N1CCN(c2ccccc2)CC1,"binding, competition with immobilised ligand",1 µM,78
CO[C@H]1CC[C@H](CNc2ccc(S(=O)(=O)NC(=O)c3ccc(N4CCN(CC5=C(c6ccc(Cl)cc6)CC(C)(C)CC5)CC4)cc3Oc3cnc4[nH]ccc4c3)cc2[N+](=O)[O-])CC1,"cell-free assay, competition with immobilised ligand",1 µM,70
c1cncc(-c2cccc(Nc3nccc(NC4CCCCC4)n3)c2)c1,"binding, competition with immobilised ligand",10 µM,10
CCCOc1ccc([C@H]2[C@H](C(=O)O)[C@@H](c3ccc4c(c3)OCO4)CN2CC(=O)Nc2c(CC)cccc2CC)cc1,"cell-free assay, competition with immobilised ligand",1 µM,65
CN(CCCC(F)(F)F)c1nccc(-c2cnn3ncccc23)n1,binding,1 µM,100
